Bounds are passed on as bounds.

Usually IC50 stands for the concentration that inhibits the measured activity by half.

The subject of the assay is E. coli BW25113 ΔtolC growth inhibition, OD615. The assay is described as follows: growth inhibitors of E. coli tolC mutant, dose response, strain BW25113 ΔtolC::kan (AID 617). The essentials:
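system = E. coli BW25113 tolC deletion strain (ΔtolC::kan), whole bacterial cells | technique = optical density (absorbance) at 615 nm | dosing = compounds in serially diluted dose-response series | times = bacterial growth with compound for 20 h, 37 °C | evaluation = growth-inhibition IC50 from four-parameter logistic curve, bounds set to 0% and 100%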
For the molecule `O=C(CSc1nc2ccccc2o1)Nc1ccccc1N1CCCCCC1`, the half-inhibitory concentration (IC50) was 11.7 µM.
The same measure for `Cc1cccc(NC(=O)c2cc3n(n2)C(C(F)(F)F)CC(c2ccc4c(c2)OCO4)N3)c1` (configuration not stated): 6.87 µM; for `N/C(=N/O)c1nc(N2CCCC2)nc(N(c2ccccc2)c2ccccc2)n1`: 10.9 µM; for `COc1cccc(-c2csc(N3CCN(C(=O)C4CCCCC4)CC3)n2)c1`: 16.8 µM.
As for `Cc1ccc2c(c1)NC(=O)C(CC(=O)NCCCN1CCN(c3cc(Cl)ccc3C)CC1)O2` (configuration not stated), the IC50 was 2.67 µM.
For the molecule `O=C1CCCc2nc3nc4ccccc4n3cc21`, the IC50 was 17 µM.
For `COc1ccc(-n2c(C)nc3c(cnn3-c3ccc(Cl)cc3)c2=O)cc1`, the half-inhibitory concentration (IC50) was 20.9 µM.
Regarding `c1ccc(CC2CCN(c3nnnn3-c3ccccc3)CC2)cc1`, the IC50 was 9.95 µM.
For the molecule `CCn1c(SCC(=O)OC2CCCCC2)nc2ccccc2c1=O`, the IC50 is 11.8 µM.
Take `CCS(=O)(=O)n1nc(-c2ccccc2)nc1SCc1ccccc1`: the IC50 is 15.7 µM.
Regarding `O=C(c1cccs1)N(Cc1nc2sc3c(c2c(=O)[nH]1)CCCC3)C1CCCC1`, the IC50 was 9.95 µM.
`O=C(CSc1nc2ccccc2[nH]1)Nc1cc(C(F)(F)F)ccc1N1CCOCC1`: the concentration for half-maximal inhibition (IC50) was 5.96 µM.
The figure for `CCOC(=O)c1[nH]c2ccc(F)cc2c1NC(=O)CN1CCN(C/C=C/c2ccccc2)CC1` is 14.8 µM; for `Oc1c(CN2CCN(c3ccccn3)CC2)cc(Cl)c2cccnc12` it is 11.4 µM; for `CCn1c(N2CCN(C(=O)C34CC5CC(CC(C5)C3)C4)CC2)nc2ccccc21` it is 17.2 µM.
The figure for `N=c1c2c(n(Cc3ccc(Cl)cc3Cl)c3c1CCC3)CCCC2` is 6.15 µM; for `Cc1ccc2cc(CN(Cc3ccccc3)Cc3nnnn3C3CCCC3)c(=O)[nH]c2c1` it is 11.6 µM.
The same measure for `Cc1noc(NS(=O)(=O)c2ccc(NC(=O)COc3ccc(Cl)cc3Cl)cc2)c1C`: 9.41 µM; for `Oc1ccc(Br)cc1-c1nc2cnccn2c1NC1CCCC1`: 10.5 µM.
For `O/N=C(\c1ccc(Cl)cc1)c1cc2ccccc2o1`, the IC50 is 5.7 µM.
On to `COC(=O)C1=C(C)N(C)C(C)=C(C(=O)OC)C1c1ccc(F)c(Br)c1`, for which the IC50 is 20 µM.
For `CCCCc1ccc(Nc2nc(CCC)cc(=O)[nH]2)cc1`, the IC50 is 14.9 µM.
The same measure for `C=CCn1c(SCC(O)Cn2c3ccccc3c3ccccc32)nnc1-c1ccco1` (configuration not stated): 21.6 µM.
Take `CCOc1cc(/C=C(/C#N)c2ccc(F)cc2)ccc1OCc1ccc(C(=O)O)o1`: the IC50 is 4.4 µM.
As for `Fc1ccc(-c2cc(C(F)(F)F)nc(NCC3CCCO3)n2)cc1` (configuration not stated), the IC50 was 20.7 µM.
`COc1ccccc1-c1nnc(NC(=O)c2ccc(S(=O)(=O)N(C)C)cc2)o1`: the IC50 is 3.77 µM.
With `N#Cc1nc(Cc2ccccc2)oc1NCc1ccccc1Cl`, the IC50 is 4.79 µM.
Regarding `O=C(NCCc1ccccc1)c1nc2c(nnn2Cc2ccccc2Cl)c(=O)[nH]1`, the IC50 is 4.65 µM.
In the case of `CC(C)(C)c1ccc(OCC(=O)NCc2ccco2)c(Br)c1`, the IC50 is 14.6 µM.
Consider `Fc1ccc(Br)cc1C1C=C(c2ccc(Br)s2)Nc2ncnn21` (configuration not stated), for which the IC50 is 5.22 µM.
With `CCc1ccc2oc(=O)cc(CN(C)Cc3ccccc3)c2c1`, the IC50 is 12.9 µM.
Take `O=C(Nc1ccc(Cl)c(C(F)(F)F)c1)c1ccco1`: the IC50 is 7.46 µM.
The same measure for `COc1ccc2c(c1)OC(O)(C(F)(F)C(F)F)CC2=O` (configuration not stated): 7.68 µM.
For the molecule `C=C(C)COc1ccc(-c2n[nH]c(C)c2-c2ccccc2OC)c(O)c1`, the IC50 was 13.6 µM.
Consider `CCOc1cccc(NC(=O)C2CC(=O)N(C)C(=Nc3cccc(F)c3)S2)c1` (configuration not stated), for which the IC50 is 15.1 µM.
Regarding `COc1c(N2CCNC(C)C2)c(F)cc2c(=O)c(C(=O)O)cn(C3CC3)c12` (configuration not stated), the IC50 was less than 0.2 µM.
For `CCCN(CCC)C(=O)CSc1nc2ccccc2c(=O)n1C1CCCC1`, the IC50 was 14.2 µM.
For the molecule `O=C(Nc1nc2ccccc2s1)C1CCCN1S(=O)(=O)c1ccc(Cl)cc1` (configuration not stated), the IC50 was 8.91 µM.
Take `O=C(CCNc1cc(Cl)cc(Cl)c1)c1ccco1`: the IC50 is 30.9 µM.
The same measure for `CCSc1nnc(NC(=O)c2ccccn2)s1`: 4.66 µM; for `OC1(c2cccc(C(F)(F)F)c2)CCN(c2ncnc3c2[nH]c2ccc(F)cc23)CC1`: 1.58 µM; for `Cc1cccc(N2CC(c3nc4ccccc4n3C)CC2=O)c1C` (configuration not stated): 4.93 µM.
In the case of `CC1CCCCN1c1nc(-c2ccncc2)nc2ccccc12` (configuration not stated), the concentration for half-maximal inhibition (IC50) was 12 µM.
Consider `CCOc1ccc2nc(NC(=O)CN3CCC(n4nnc5cc(F)ccc54)CC3)sc2c1`, for which the IC50 was 15.4 µM.
As for `CCCCN1C(=O)NC(=O)C2(Cc3c(nc4c(C)cccn4c3=O)N3CCc4ccccc4C32)C1=O` (configuration not stated), the half-maximal inhibitory concentration (IC50) was 3.2 µM.
With `Cc1ccc(OCc2nc(C#N)c(N3CCN(Cc4ccccc4)CC3)o2)cc1`, the half-maximal inhibitory concentration (IC50) was 12.9 µM.
In the case of `CCCOc1nc2c(c(=O)n(C)c(=O)n2C)n1Cc1cccc2ccccc12`, the IC50 is 28.2 µM.
On to `Cc1ccc(C(c2nnnn2CCc2ccccc2)N2CCSCC2)cc1` (configuration not stated), for which the 50% inhibitory concentration (IC50) is 30.9 µM.
As to `COc1ccc2c(c1)CCc1c(C(=O)N3CCc4ccccc4C3)noc1-2`, the IC50 was 5.76 µM.
On to `N#Cc1cn(CCOc2ccccc2F)c2ccccc12`, for which the IC50 is 16.1 µM.
Take `Cc1cc(NC(=O)c2noc3c2CCCC3)nn1Cc1ccc(Cl)cc1`: the IC50 was 18.4 µM.
Consider `COc1ccc(NC(=O)c2cc(-c3cc(C)cc(C)c3O)n[nH]2)cc1Cl`, for which the IC50 was 1.95 µM.
The same measure for `COC(=O)c1sccc1NC(=O)c1cc2c(s1)CCCC2`: 4.95 µM.
Take `Cc1ccc2cc(CN(Cc3ccc(F)cc3)Cc3nnnn3C3CCCC3)c(=O)[nH]c2c1`: the IC50 was 12.8 µM.
Regarding `O=S(=O)(Nc1ncnc2sc3c(c12)CCC3)c1ccc(Cl)s1`, the IC50 was 5.93 µM.
For `CCOC(=O)c1cnc(-n2nc(C)cc2C)nc1Nc1ccc(N(C)C)cc1`, the IC50 was 13.7 µM.
Regarding `Cc1ccccc1OCCCN1C(=O)C(=O)c2cccc(C)c21`, the IC50 is 103 µM.
With `C=CCn1c(SCC(=O)Nc2nc3ccccc3s2)nnc1-c1ccccc1O`, the IC50 is 8.28 µM.
The figure for `COc1ccc(C)cc1NC(=O)CSc1nnc(COc2ccccc2)n1Cc1ccco1` is 22 µM.
The figure for `Cc1cccc(S(=O)(=O)C(C#N)c2nc3ccccc3nc2N2CC(C)OC(C)C2)c1` (configuration not stated) is 14.4 µM; for `Cc1cc(N2CCC(C(=O)Nc3ccc(F)cc3)CC2)nc(-c2ccccc2)n1` it is 22.5 µM; for `COc1ccc(C(C)(C)C)cc1NC(=O)Nc1ccc2c(c1)OCO2` it is 5.28 µM.
For the molecule `Nc1c(C(=O)NCCc2ccccc2)c2nc3ccccc3nc2n1CCN1CCOCC1`, the IC50 was 12.4 µM.
As to `Cc1cc(/C=C(/C#N)c2cccc(F)c2)c(C)n1-c1cccnc1`, the IC50 was 10.9 µM.
Take `O=C(NCc1ccco1)C(c1cccs1)N(C(=O)C1COc2ccccc2O1)c1cccc(O)c1` (configuration not stated): the IC50 was 11.8 µM.
In the case of `CCCc1nc(SCC(=O)N2CCCc3ccccc32)c2c(=O)n(C)c(=O)n(C)c2n1`, the IC50 is 11.6 µM.
On to `CC(=O)c1sc(NC(=O)C2(F)C(F)(F)C(F)(F)C(F)(F)C(F)(F)C2(F)F)nc1C`, for which the IC50 is 0.92 µM.
As to `Clc1ccccc1OCc1nnc(-c2ccccc2Br)o1`, the IC50 was 12.4 µM.
In the case of `Cc1csc(SCC(=O)Nc2nc(-c3ccccc3)cs2)n1`, the IC50 was 14.1 µM.
For the molecule `Cc1ccc(C)n1-n1cnc2sc(-c3ccccc3)cc2c1=O`, the concentration for half-maximal inhibition (IC50) is 7.12 µM.
Regarding `Cc1cccc(-c2noc(CN(C(=O)c3ccc(Br)o3)C(C)C)n2)c1`, the IC50 is 11.8 µM.
The figure for `COc1ccc(S(=O)(=O)N(Cc2cccs2)C2CCCC2)cc1` is 8.13 µM.
With `CC1CCc2c(C(=O)Oc3cccc(-n4cnnn4)c3)csc2C1` (configuration not stated), the IC50 is 20.2 µM.
Regarding `Cc1ccccc1-c1nc(CN2CCC(C(=O)NCCC3=CCCCC3)CC2)c(C)o1`, the IC50 was 13.9 µM.
The figure for `Cc1cc(C)n(-c2nc3ccccc3nc2N2CCCCCC2)n1` is 18.4 µM; for `COc1ccc(OC)c(S(=O)(=O)N2CCN(c3c(C)cccc3C)CC2)c1` it is 15.6 µM; for `N#Cc1c(NC(=O)c2ccc(Br)o2)n(-c2ccccc2)c2nc3ccccc3nc12` it is 15.3 µM.
For `CCOc1ccc(OCCSc2nnnn2C2CCCCC2)cc1`, the IC50 was 14.5 µM.
Regarding `O=C1c2ccccc2C(=O)N1CCC(c1ccc(F)cc1)c1ccco1` (configuration not stated), the IC50 is 13.4 µM.
Consider `COc1ccccc1-c1noc(CCC(=O)Nc2cccc(C(F)(F)F)c2)n1`, for which the IC50 was 15.9 µM.
The same measure for `Cc1cc(N2CCCCCC2)nc(-c2ccccc2O)n1`: 13.6 µM; for `CCOc1ccccc1NC(=O)c1cc(CC(C)C)oc1C`: 21.8 µM.
Turning to `CN(c1ccccc1)c1nc(N2CCCC2)nc(-n2ccnc2)n1`, the half-maximal inhibitory concentration (IC50) was 4.03 µM.
For `CCCn1nnnc1NC(=O)CSc1ccc(Cl)cc1`, the IC50 was 4.21 µM.
The figure for `Cc1ccc(-c2csc3ncnc(Sc4nnc(CN5CCCCCC5=O)o4)c23)cc1` is 21.6 µM.
`CCn1cc(C(=O)OC(C)C(=O)Nc2c(C)n(C)n(-c3ccccc3)c2=O)c(=O)c2ccc(C)nc21` (configuration not stated): the IC50 was 12.7 µM.
The same measure for `CCOC(=O)Cc1nnc2c(Nc3ccc(Cl)cc3)nc3nonc3n12`: 3.75 µM.
As to `O=C(Nc1cccc(Cl)c1)Nc1nccs1`, the IC50 was 11 µM.
In the case of `CC1(C)COCN1S(=O)(=O)c1ccc(C(=O)Nc2nnc(-c3ccc(Cl)s3)o2)cc1`, the half-inhibitory concentration (IC50) was less than 0.2 µM.
As to `COc1ccccc1-n1c(=O)oc2ccc(Cl)cc2c1=O`, the IC50 was 1.49 µM.
Regarding `Cc1nc2c(C(=O)NCCC3=CCCCC3)c[nH]n2c(=O)c1Cl`, the IC50 was 8.36 µM.
As for `CCOC(=O)C1Cn2c(nc3c(c2=O)C(C)(CC)Cc2ccccc2-3)S1` (configuration not stated), the IC50 was 24.2 µM.
As for `CCOC(=O)c1ccccc1NC(=O)c1c(F)c(F)c(F)c(F)c1F`, the IC50 was 23 µM.
For the molecule `Cc1nn(-c2ccccc2)c(Cl)c1C1C(C#N)=C(N)Oc2c1c(=O)oc1ccccc21` (configuration not stated), the IC50 is 12 µM.
Take `O=C(Nc1nnc(-c2ccc(F)cc2)o1)c1ccco1`: the IC50 is 16.3 µM.
The same measure for `Cc1cccc(-c2cc3nc4c(c(N5CCOCC5)n3n2)CCCC4)c1`: 16 µM; for `COc1ccc(NS(=O)(=O)c2ccc3oc4ccccc4c3c2)cn1`: 5.62 µM.

The record behind these values is PubChem BioAssay AID617 (SRMLSC, 2007).
